# Source: ChEMBL document CHEMBL1667763, “4-anilinoquinoline triazines: a novel class of hybrid antimalarial agents” (Eur J Med Chem, 2011)
# Calls of active or inactive are those of the source. The rule behind the calls is not given here.
# System: Plasmodium yoelii
# Test: Antimalarial activity against chloroquine-resistant Plasmodium yoelii N-67 infected in Swiss mouse assessed as mouse survival at 50 mg/kg, ip qd for 4 days
# Type: functional, organism-based
# Set-up: dose 50 mg/kg
# Conditions: not given
# Outline: (§1)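 Swiss mice (22±2 g), groups of five, inoculated with 1×10^6 P. yoelii N-67 parasitized RBC on day 0; compounds as aqueous suspension with a few drops Tween 80, given intraperitoneally in 0.2 mL once daily days 0–3. Parasitemia from thin blood smears days 4–6, group mean % suppression vs untreated controls; survivors counted on day 28.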
row,SMILES,Activity
1,CCN1CCN(c2nc(Nc3ccc(Nc4ccnc5cc(Cl)ccc45)cc3)nc(N3CCCCC3)n2)CC1,Active
2,CNc1nc(Nc2ccc(C)cc2)nc(Nc2ccc(Nc3ccnc4cc(Cl)ccc34)cc2)n1,inactive
3,Clc1ccc2c(Nc3ccc(Nc4nc(NCCCN5CCOCC5)nc(Nc5ccccc5)n4)cc3)ccnc2c1,Active
4,Clc1ccc2c(Nc3ccc(Nc4nc(NCCCN5CCOCC5)nc(N5CCCCC5)n4)cc3)ccnc2c1,Active
5,CCCCNc1nc(Nc2ccccc2)nc(Nc2ccc(Nc3ccnc4cc(Cl)ccc34)cc2)n1,inactive
6,CCCCNc1nc(Nc2ccccc2)nc(Nc2cccc(Nc3ccnc4cc(Cl)ccc34)c2)n1,inactive
7,CCCCNc1nc(Nc2ccc(Nc3ccnc4cc(Cl)ccc34)cc2)nc(Nc2ccccc2C)n1,inactive
8,Cc1ccc(Nc2nc(NCCCN3CCOCC3)nc(Nc3cccc(Nc4ccnc5cc(Cl)ccc45)c3)n2)cc1,inactive
9,Cc1ccc(Nc2nc(NCCCN3CCOCC3)nc(Nc3ccc(Nc4ccnc5cc(Cl)ccc45)cc3)n2)cc1,inactive
10,CCN1CCN(c2nc(Nc3ccccc3)nc(Nc3ccc(Nc4ccnc5cc(Cl)ccc45)cc3)n2)CC1,inactive

# System: Plasmodium yoelii
# Test: Antimalarial activity against chloroquine-resistant Plasmodium yoelii N-67 infected in Swiss mouse assessed as mouse survival at 25 mg/kg, ip qd for 4 days
# Type: functional, organism-based
# Set-up: dose 25 mg/kg
# Conditions: not given
# Outline: as §1
row,SMILES,Activity
1,CCN1CCN(c2nc(Nc3ccc(Nc4ccnc5cc(Cl)ccc45)cc3)nc(N3CCCCC3)n2)CC1,inactive
2,Clc1ccc2c(Nc3ccc(Nc4nc(NCCCN5CCOCC5)nc(Nc5ccccc5)n4)cc3)ccnc2c1,inactive
3,Clc1ccc2c(Nc3ccc(Nc4nc(NCCCN5CCOCC5)nc(N5CCCCC5)n4)cc3)ccnc2c1,inactive

# System: Plasmodium yoelii
# Test: Antimalarial activity against chloroquine-resistant Plasmodium yoelii N-67 infected in Swiss mouse assessed as suppression of parasitaemia level at 25 mg/kg, ip qd for 4 days
# Type: functional
# Conditions: route intraperitoneal
# Outline: as §1
row,SMILES,Activity [%]
1,CCN1CCN(c2nc(Nc3ccc(Nc4ccnc5cc(Cl)ccc45)cc3)nc(N3CCCCC3)n2)CC1,100
2,Clc1ccc2c(Nc3ccc(Nc4nc(NCCCN5CCOCC5)nc(Nc5ccccc5)n4)cc3)ccnc2c1,100
3,Clc1ccc2c(Nc3ccc(Nc4nc(NCCCN5CCOCC5)nc(N5CCCCC5)n4)cc3)ccnc2c1,100

# System: Plasmodium yoelii
# Test: Antimalarial activity against chloroquine-resistant Plasmodium yoelii N-67 infected in Swiss mouse assessed as suppression of parasitaemia level at 50 mg/kg, po qd for 4 days
# Type: functional
# Conditions: not given
# Outline: as §1, with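 “orally” for “intraperitoneally”, “0.1” for “0.2”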
row,SMILES,Activity [%]
1,CCN1CCN(c2nc(Nc3ccc(Nc4ccnc5cc(Cl)ccc45)cc3)nc(N3CCCCC3)n2)CC1,100
2,Clc1ccc2c(Nc3ccc(Nc4nc(NCCCN5CCOCC5)nc(N5CCCCC5)n4)cc3)ccnc2c1,100

# System: not listed separately
# Test: Inhibition of beta-hematin formation after 16 hrs
# Type: functional
# Conditions: not given
# Outline: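 Plasma came from male Swiss mice (15–20 g) infected with 1 × 10⁵ infected RBCs. Blood was drawn at 50% parasitemia by cardiac puncture into 2.0% citrate and spun at 4 °C. Hemin substrate ([…]) and compound were incubated in 100 mM acetate buffer, pH 5.1, at 37 °C for 16 h with shaking. The pellet was washed in SDS buffers. IC50 was the mean of three experiments in triplicate.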
row,SMILES,IC50 [µg/mL]
1,CCN1CCN(c2nc(Nc3ccc(Nc4ccnc5cc(Cl)ccc45)cc3)nc(N3CCCCC3)n2)CC1,2.79
2,CNc1nc(Nc2ccc(C)cc2)nc(Nc2ccc(Nc3ccnc4cc(Cl)ccc34)cc2)n1,3.16
3,Clc1ccc2c(Nc3ccc(Nc4nc(NCCCN5CCOCC5)nc(Nc5ccccc5)n4)cc3)ccnc2c1,2.98
4,Clc1ccc2c(Nc3ccc(Nc4nc(NCCCN5CCOCC5)nc(N5CCCCC5)n4)cc3)ccnc2c1,2.71
5,CCCCNc1nc(Nc2ccccc2)nc(Nc2ccc(Nc3ccnc4cc(Cl)ccc34)cc2)n1,3.08
6,CCCCNc1nc(Nc2ccccc2)nc(Nc2cccc(Nc3ccnc4cc(Cl)ccc34)c2)n1,2.55
7,CCCCNc1nc(Nc2ccc(Nc3ccnc4cc(Cl)ccc34)cc2)nc(Nc2ccccc2C)n1,2.96
8,Cc1ccc(Nc2nc(NCCCN3CCOCC3)nc(Nc3cccc(Nc4ccnc5cc(Cl)ccc45)c3)n2)cc1,2.7
9,Cc1ccc(Nc2nc(NCCCN3CCOCC3)nc(Nc3ccc(Nc4ccnc5cc(Cl)ccc45)cc3)n2)cc1,2.85
10,CCN1CCN(c2nc(Nc3ccccc3)nc(Nc3ccc(Nc4ccnc5cc(Cl)ccc45)cc3)n2)CC1,2.69

# System: Plasmodium yoelii
# Test: Antimalarial activity against chloroquine-resistant Plasmodium yoelii N-67 infected in Swiss mouse assessed as mouse survival at 50 mg/kg, po qd for 4 days
# Type: functional, organism-based
# Set-up: dose 50 mg/kg
# Conditions: not given
# Outline: as §1, with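 “orally” for “intraperitoneally”, “0.1” for “0.2”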
row,SMILES,Activity
1,CCN1CCN(c2nc(Nc3ccc(Nc4ccnc5cc(Cl)ccc45)cc3)nc(N3CCCCC3)n2)CC1,inactive
2,Clc1ccc2c(Nc3ccc(Nc4nc(NCCCN5CCOCC5)nc(N5CCCCC5)n4)cc3)ccnc2c1,inactive

# System: Plasmodium yoelii
# Test: Antimalarial activity against chloroquine-resistant Plasmodium yoelii N-67 infected in Swiss mouse assessed as suppression of parasitaemia level at 100 mg/kg, po qd for 4 days
# Type: functional
# Conditions: not given
# Outline: as §1, with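 “orally” for “intraperitoneally”, “0.1” for “0.2”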
row,SMILES,Activity [%]
1,CCN1CCN(c2nc(Nc3ccc(Nc4ccnc5cc(Cl)ccc45)cc3)nc(N3CCCCC3)n2)CC1,100
2,Clc1ccc2c(Nc3ccc(Nc4nc(NCCCN5CCOCC5)nc(Nc5ccccc5)n4)cc3)ccnc2c1,100
3,Clc1ccc2c(Nc3ccc(Nc4nc(NCCCN5CCOCC5)nc(N5CCCCC5)n4)cc3)ccnc2c1,100

# System: Plasmodium falciparum 3D7
# Test: Selectivity index, IC50 for african green monkey Vero cells to IC50 for Plasmodium falciparum 3D7
# Conditions: not given
row,SMILES,Selectivity Index
1,CCN1CCN(c2nc(Nc3ccc(Nc4ccnc5cc(Cl)ccc45)cc3)nc(N3CCCCC3)n2)CC1,124.85
2,CNc1nc(Nc2ccc(C)cc2)nc(Nc2ccc(Nc3ccnc4cc(Cl)ccc34)cc2)n1,491.91
3,Clc1ccc2c(Nc3ccc(Nc4nc(NCCCN5CCOCC5)nc(Nc5ccccc5)n4)cc3)ccnc2c1,154.29
4,Clc1ccc2c(Nc3ccc(Nc4nc(NCCCN5CCOCC5)nc(N5CCCCC5)n4)cc3)ccnc2c1,170.18
5,CCCCNc1nc(Nc2ccccc2)nc(Nc2ccc(Nc3ccnc4cc(Cl)ccc34)cc2)n1,287.22
6,CCCCNc1nc(Nc2ccccc2)nc(Nc2cccc(Nc3ccnc4cc(Cl)ccc34)c2)n1,156.25
7,CCCCNc1nc(Nc2ccc(Nc3ccnc4cc(Cl)ccc34)cc2)nc(Nc2ccccc2C)n1,821.15
8,Cc1ccc(Nc2nc(NCCCN3CCOCC3)nc(Nc3cccc(Nc4ccnc5cc(Cl)ccc45)c3)n2)cc1,321.48
9,Cc1ccc(Nc2nc(NCCCN3CCOCC3)nc(Nc3ccc(Nc4ccnc5cc(Cl)ccc45)cc3)n2)cc1,610.98
10,CCN1CCN(c2nc(Nc3ccccc3)nc(Nc3ccc(Nc4ccnc5cc(Cl)ccc45)cc3)n2)CC1,192.66

# System: Plasmodium yoelii
# Test: Antimalarial activity against chloroquine-resistant Plasmodium yoelii N-67 infected in Swiss mouse assessed as mouse survival at 100 mg/kg, po qd for 4 days
# Type: functional, organism-based
# Set-up: dose 100 mg/kg
# Conditions: not given
# Outline: as §1, with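 “orally” for “intraperitoneally”, “0.1” for “0.2”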
row,SMILES,Activity
1,CCN1CCN(c2nc(Nc3ccc(Nc4ccnc5cc(Cl)ccc45)cc3)nc(N3CCCCC3)n2)CC1,Active
2,Clc1ccc2c(Nc3ccc(Nc4nc(NCCCN5CCOCC5)nc(Nc5ccccc5)n4)cc3)ccnc2c1,inactive
3,Clc1ccc2c(Nc3ccc(Nc4nc(NCCCN5CCOCC5)nc(N5CCCCC5)n4)cc3)ccnc2c1,Active

# System: Plasmodium yoelii
# Test: Antimalarial activity against chloroquine-resistant Plasmodium yoelii N-67 infected in Swiss mouse assessed as suppression of parasitaemia level at 50 mg/kg, ip qd for 4 days
# Type: functional
# Conditions: route intraperitoneal
# Outline: as §1
row,SMILES,Activity [%]
1,CCN1CCN(c2nc(Nc3ccc(Nc4ccnc5cc(Cl)ccc45)cc3)nc(N3CCCCC3)n2)CC1,100
2,CNc1nc(Nc2ccc(C)cc2)nc(Nc2ccc(Nc3ccnc4cc(Cl)ccc34)cc2)n1,100
3,Clc1ccc2c(Nc3ccc(Nc4nc(NCCCN5CCOCC5)nc(Nc5ccccc5)n4)cc3)ccnc2c1,100
4,Clc1ccc2c(Nc3ccc(Nc4nc(NCCCN5CCOCC5)nc(N5CCCCC5)n4)cc3)ccnc2c1,100
5,CCCCNc1nc(Nc2ccccc2)nc(Nc2ccc(Nc3ccnc4cc(Cl)ccc34)cc2)n1,100
6,CCCCNc1nc(Nc2ccccc2)nc(Nc2cccc(Nc3ccnc4cc(Cl)ccc34)c2)n1,100
7,CCCCNc1nc(Nc2ccc(Nc3ccnc4cc(Cl)ccc34)cc2)nc(Nc2ccccc2C)n1,100
8,Cc1ccc(Nc2nc(NCCCN3CCOCC3)nc(Nc3cccc(Nc4ccnc5cc(Cl)ccc45)c3)n2)cc1,100
9,Cc1ccc(Nc2nc(NCCCN3CCOCC3)nc(Nc3ccc(Nc4ccnc5cc(Cl)ccc45)cc3)n2)cc1,100
10,CCN1CCN(c2nc(Nc3ccccc3)nc(Nc3ccc(Nc4ccnc5cc(Cl)ccc45)cc3)n2)CC1,100

# System: Plasmodium falciparum
# Test: Antimalarial activity against chloroquine-sensitive Plasmodium falciparum 3D7 infected in erythrocytes after 72 hrs by syber green 1 assay
# Conditions: 3D7, 72 h
row,SMILES,IC50 [nM]
1,CCN1CCN(c2nc(Nc3ccc(Nc4ccnc5cc(Cl)ccc45)cc3)nc(N3CCCCC3)n2)CC1,29.7
2,CNc1nc(Nc2ccc(C)cc2)nc(Nc2ccc(Nc3ccnc4cc(Cl)ccc34)cc2)n1,6.41
3,Clc1ccc2c(Nc3ccc(Nc4nc(NCCCN5CCOCC5)nc(Nc5ccccc5)n4)cc3)ccnc2c1,3.01
4,Clc1ccc2c(Nc3ccc(Nc4nc(NCCCN5CCOCC5)nc(N5CCCCC5)n4)cc3)ccnc2c1,23.1
5,CCCCNc1nc(Nc2ccccc2)nc(Nc2ccc(Nc3ccnc4cc(Cl)ccc34)cc2)n1,18.5
6,CCCCNc1nc(Nc2ccccc2)nc(Nc2cccc(Nc3ccnc4cc(Cl)ccc34)c2)n1,26.3
7,CCCCNc1nc(Nc2ccc(Nc3ccnc4cc(Cl)ccc34)cc2)nc(Nc2ccccc2C)n1,31.5
8,Cc1ccc(Nc2nc(NCCCN3CCOCC3)nc(Nc3cccc(Nc4ccnc5cc(Cl)ccc45)c3)n2)cc1,34.6
9,Cc1ccc(Nc2nc(NCCCN3CCOCC3)nc(Nc3ccc(Nc4ccnc5cc(Cl)ccc45)cc3)n2)cc1,7.03
10,CCN1CCN(c2nc(Nc3ccccc3)nc(Nc3ccc(Nc4ccnc5cc(Cl)ccc45)cc3)n2)CC1,5.92
